Test results taken from ChEMBL document CHEMBL5357047, “The development of thymol-isatin hybrids as broad-spectrum antibacterial agents with potent anti-MRSA activity” (RSC Med Chem, 2024).
In brackets after ≈: the same amount, converted by molar mass.

Legend:
Type in all cases: functional
Klebsiella pneumoniae [1] = assay: Antibacterial activity against Klebsiella pneumoniae MTCC 109 assessed as inhibition of bacterial growth at 50 uM measured after 48 hrs by agar well diffusion method; details: read-out: IZ
Klebsiella pneumoniae [2] = assay: Antibacterial activity against clinically isolated Klebsiella pneumoniae RBRJ019 assessed as inhibition of bacterial growth at 50 uM measured after 48 hrs by agar well diffusion method; details: read-out: IZ
Enterococcus faecalis [3] = assay: Antibacterial activity against clinically isolated Enterococcus faecalis RBRJ015 assessed as inhibition of bacterial growth at 50 uM measured after 48 hrs by agar well diffusion method; details: read-out: IZ
Enterococcus faecalis [4] = assay: Antibacterial activity against Enterococcus faecalis MTCC 439 assessed as inhibition of bacterial growth at 50 uM measured after 48 hrs by agar well diffusion method; details: read-out: IZ
Escherichia coli [5] = assay: Antibacterial activity against clinically isolated Escherichia coli RBRJ005 assessed as inhibition of bacterial growth at 50 uM measured after 48 hrs by agar well diffusion method; details: read-out: IZ
Escherichia coli [6] = assay: Antibacterial activity against clinically isolated Escherichia coli RBRJ013 assessed as inhibition of bacterial growth at 50 uM measured after 48 hrs by agar well diffusion method; details: read-out: IZ
Pseudomonas aeruginosa = assay: Antibacterial activity against Pseudomonas aeruginosa MTCC 424 assessed as inhibition of bacterial growth at 50 uM measured after 48 hrs by agar well diffusion method; details: read-out: IZ
Staphylococcus aureus [7] = assay: Antibacterial activity against Methicillin-resistant Staphylococcus aureus ATCC 33591 assessed as inhibition of bacterial growth at 50 uM measured after 48 hrs by agar well diffusion method; details: read-out: IZ
Summary of the method: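 Agar well diffusion on Mueller Hinton agar seeded with bacteria at 0.5 McFarland. […] Incubated 48 h at 37 °C aerobically; zone of inhibition diameter (mm) measured. Triplicate.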

Staphylococcus aureus [8] = assay: Antibacterial activity against Staphylococcus aureus MTCC 740 assessed as inhibition of bacterial growth at 50 uM measured after 48 hrs by agar well diffusion method; details: read-out: IZ
Acinetobacter baumannii = assay: Antibacterial activity against clinically isolated Acinetobacter baumannii RBRJ027 assessed as inhibition of bacterial growth at 50 uM measured after 48 hrs by agar well diffusion method; details: read-out: IZ
Staphylococcus aureus [9] = assay: Antibacterial activity against clinically isolated Methicillin-resistant Staphylococcus aureus assessed as inhibition of bacterial growth at 50 uM measured after 48 hrs by agar well diffusion method; details: read-out: IZ
Staphylococcus aureus [10] = assay: Antibacterial activity against clinically isolated Staphylococcus aureus RBRJ010 assessed as inhibition of bacterial growth at 50 uM measured after 48 hrs by agar well diffusion method; details: read-out: IZ
Escherichia coli [11] = assay: Antibacterial activity against Escherichia coli MTCC 119 assessed as inhibition of bacterial growth at 50 uM measured after 48 hrs by agar well diffusion method; details: read-out: IZ
[12] = tested on: Staphylococcus epidermidis; assay: Antibacterial activity against Staphylococcus epidermidis MTCC 435 assessed as inhibition of bacterial growth at 50 uM measured after 48 hrs by agar well diffusion method; details: read-out: IZ
Enterobacter cloacae = assay: Antibacterial activity against clinically isolated Enterobacter cloacae RBRJ017 assessed as inhibition of bacterial growth at 50 uM measured after 48 hrs by agar well diffusion method; details: read-out: IZ
Klebsiella pneumoniae [13] = assay: Antibacterial activity against clinically isolated Klebsiella pneumoniae RBRJ024 assessed as inhibition of bacterial growth at 50 uM measured after 48 hrs by agar well diffusion method; details: read-out: IZ
Staphylococcus aureus [14] = assay: Bactericidal activity against clinically isolated Staphylococcus aureus RBRJ010 assessed as inhibition of bacterial growth measured after 48 hrs by agar plate method
Summary of the method: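 MBC: 10 μL from wells showing no INT colour change after broth microdilution subcultured on drug-free Mueller Hinton agar, 48 h at 37 °C aerobically; lowest concentration with no visible growth taken as MBC (μM). Triplicate.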

Staphylococcus aureus [15] = assay: Antibacterial activity against clinically isolated Staphylococcus aureus RBRJ010 assessed as inhibition of bacterial growth measured after 48 hrs by broth microdilution method
Staphylococcus aureus [16] = assay: Bactericidal activity against Staphylococcus aureus MTCC 740 assessed as inhibition of bacterial growth measured after 48 hrs by agar plate method
Summary of the method: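 MBC: aliquots from microdilution wells without colour change subcultured on drug-free Mueller Hinton agar, 48 h at 37 °C aerobically. MBC is the lowest concentration with no visible growth. Triplicate.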

Staphylococcus aureus [17] = assay: Antibacterial activity against Staphylococcus aureus MTCC 740 assessed as inhibition of bacterial growth measured after 48 hrs by broth microdilution method

| SMILES | zone of inhibition at 50 µM (Klebsiella pneumoniae [1]) [mm] | zone of inhibition at 50 µM (Klebsiella pneumoniae [2]) [mm] | zone of inhibition at 50 µM (Enterococcus faecalis [3]) [mm] | zone of inhibition at 50 µM (Enterococcus faecalis [4]) [mm] | zone of inhibition at 50 µM (Escherichia coli [5]) [mm] | zone of inhibition at 50 µM (Escherichia coli [6]) [mm] | zone of inhibition at 50 µM (Pseudomonas aeruginosa) [mm] | zone of inhibition at 50 µM (Staphylococcus aureus [7]) [mm] | zone of inhibition at 50 µM (Staphylococcus aureus [8]) [mm] | zone of inhibition at 50 µM (Acinetobacter baumannii) [mm] | zone of inhibition at 50 µM (Staphylococcus aureus [9]) [mm] | zone of inhibition at 50 µM (Staphylococcus aureus [10]) [mm] | zone of inhibition at 50 µM (Escherichia coli [11]) [mm] | zone of inhibition at 50 µM [12] [mm] | zone of inhibition at 50 µM (Enterobacter cloacae) [mm] | zone of inhibition at 50 µM (Klebsiella pneumoniae [13]) [mm] | MBC (Staphylococcus aureus [14]) [µM] | MIC (Staphylococcus aureus [15]) [µM] | MBC (Staphylococcus aureus [16]) [µM] | MIC (Staphylococcus aureus [17]) [µM] |
| --- | --- | --- | --- | --- | --- | --- | --- | --- | --- | --- | --- | --- | --- | --- | --- | --- | --- | --- | --- | --- |
| COc1ccc2c(c1)C(=O)C(=O)N2CCCCn1cc(COc2cc(C)ccc2C(C)C)nn1 | 14.7 | 12.2 | 13.2 | 11.2 | 14.2 | 11.3 | 11.3 | 13.2 | 19 | 10.2 | 15.2 | 13.2 | 14.4 | 12.6 | 10.9 | 11.3 |  |  |  |  |
| Cc1ccc(C(C)C)c(OCc2cn(CCCCN3C(=O)C(=O)c4cc(C)ccc43)nn2)c1 | 15.4 | 13.2 | 15.3 | 12.4 | 13.1 | 11.4 | 12.9 | 14.2 | 19.5 | 10.4 | 15.8 | 14.6 | 15.5 | 11.4 | 11.6 | 12.2 |  |  |  |  |
| Cc1ccc(C(C)C)c(OCc2cn(CCCCN3C(=O)C(=O)c4cc(Br)ccc43)nn2)c1 | 13.5 | 11.4 | 13.8 | 10.3 | 11.8 | 11 | 11.3 | 13.1 | 18.1 | 10.7 | 13.5 | 11.2 | 11.1 | 14.2 | 11.1 | 10.9 |  |  |  |  |
| COc1ccc2c(c1)C(=O)C(=O)N2CCn1cc(COc2cc(C)ccc2C(C)C)nn1 | 15.3 | 14.6 | 11.3 | 15.5 | 11.5 | 11.1 | 11.5 | 15.5 | 16.2 | 11.4 | 15.3 | 20.3 | 16.2 | 16.4 | 13.2 | 14.9 | 125 (≈ 54.3 µg/mL) | 62.5 (≈ 27.2 µg/mL) |  |  |
| Cc1ccc(C(C)C)c(OCc2cn(CCCCN3C(=O)C(=O)c4cc(I)ccc43)nn2)c1 | 12.2 | 10.7 | 11.2 | 10.1 | 10.4 | 10.9 | 10.6 | 14 | 16.9 | 10.1 | 13.5 | 11.9 | 10.2 | 13.5 | 10.2 | 10.1 |  |  |  |  |
| Cc1ccc(C(C)C)c(OCc2cn(CCN3C(=O)C(=O)c4cc(Br)ccc43)nn2)c1 | 13.2 | 11.2 | 12.4 | 13.6 | 12.5 | 13.2 | 14 | 13.3 | 16.2 | 12.5 | 14.2 | 16.4 | 12.5 | 15.3 | 13.3 | 12.3 |  |  |  |  |
| Cc1ccc(C(C)C)c(OCc2cn(CCCCN3C(=O)C(=O)c4cc(F)ccc43)nn2)c1 | 14.4 | 13.2 | 14.6 | 10 | 12.2 | 11.1 | 12.2 | 16.4 | 19.2 | 11.8 | 16.2 | 12.2 | 11.2 | 15.1 | 12.5 | 11.3 |  |  |  |  |
| Cc1ccc(C(C)C)c(OCc2cn(CCN3C(=O)C(=O)c4cc(I)ccc43)nn2)c1 | 12.7 | 11.6 | 12.9 | 12.2 | 10.3 | 11.3 | 10.4 | 13.1 | 15.2 | 12.1 | 13.2 | 14.1 | 11.3 | 13.4 | 13.1 | 12.2 |  |  |  |  |
| Cc1ccc(C(C)C)c(OCc2cn(CCCCN3C(=O)C(=O)c4cc(Cl)ccc43)nn2)c1 | 13.2 | 12.3 | 13.4 | 11.2 | 12.3 | 11.4 | 12.4 | 13.6 | 18.4 | 11.1 | 14.2 | 12.6 | 10.3 | 14.3 | 11.5 | 10.3 |  |  |  |  |
| Cc1ccc(C(C)C)c(OCc2cn(CCN3C(=O)C(=O)c4cc(F)ccc43)nn2)c1 | 15.2 | 14.2 | 19.3 | 15.1 | 14.3 | 14.2 | 14.2 | 15.3 | 20.3 | 11.9 | 16.6 | 19.2 | 13.3 | 17.3 | 14.2 | 13.2 |  |  | 125 (≈ 52.8 µg/mL) | 62.5 (≈ 26.4 µg/mL) |
| Cc1ccc(C(C)C)c(OCc2cn(CCCCN3C(=O)C(=O)c4ccccc43)nn2)c1 | 15.2 | 14.4 | 17.6 | 13.2 | 13.6 | 11.5 | 13.7 | 19 | 22.1 | 11.2 | 19.6 | 16.2 | 16.5 | 16.2 | 12.6 | 15.6 |  |  | 31.2 (≈ 13.5 µg/mL) | 15.6 (≈ 6.75 µg/mL) |
| Cc1ccc(C(C)C)c(OCc2cn(CCN3C(=O)C(=O)c4cc(Cl)ccc43)nn2)c1 | 15.1 | 15.2 | 15.2 | 11.2 | 13.2 | 13.1 | 14.1 | 14.6 | 19.3 | 12 | 14.3 | 19.6 | 13.6 | 16.2 | 14.2 | 13.6 |  |  |  |  |
